A selection: hits, their analogues and other compounds. The true share with any hit is near 3%.
5HT1a antag – blocks the human serotonin 5-HT1a receptor | P08908 | CHO 5-HT1a Ga15 NFAT-bla reporter, antagonist mode | inhibition, % at 10 µM | actives 0.68% (n = 62,000);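 active means inhibition above the mean of all tested compounds plus 3 SD, cut at about 43% in these data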;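 further: receptor stimulated by 5-CT agonist at 100 nM near EC80; beta-lactamase reporter measured by ratiometric fluorescence of a cleavable substrate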
5HT1E antag – antagonists of human 5-HT1E serotonin receptor. P28566. CHO 5-HT1E Ga15 NFAT-bla reporter, FRET, antagonist. inhibition, % at 6 µM. actives 0.99% (n = 65,000);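 active means inhibition above a set limit, the mean inhibition across every tested compound plus 3 SD, cut at about 29% in these data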;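 further: signal is the 460 over 535 nm emission ratio of beta-lactamase substrate; 0% = agonist plus DMSO wells and 100% = wells without agonist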
Target sequence (P28566 whole entry, looked up): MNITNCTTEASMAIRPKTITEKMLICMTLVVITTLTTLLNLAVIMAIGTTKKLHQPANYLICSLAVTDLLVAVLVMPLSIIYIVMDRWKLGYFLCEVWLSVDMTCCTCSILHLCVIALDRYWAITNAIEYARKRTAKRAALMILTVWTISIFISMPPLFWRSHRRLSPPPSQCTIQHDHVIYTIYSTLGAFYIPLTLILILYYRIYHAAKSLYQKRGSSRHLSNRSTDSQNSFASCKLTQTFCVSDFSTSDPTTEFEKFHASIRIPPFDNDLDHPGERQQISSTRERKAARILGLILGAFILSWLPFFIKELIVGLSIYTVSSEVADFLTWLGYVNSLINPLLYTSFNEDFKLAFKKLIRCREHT
HTR1A agonist – activates the human 5-HT1a serotonin receptor | CHO 5-HT1a Ga15 NFAT-bla reporter, FRET ratio; 0% basal, 100% maximal reference agonist | activation, % at 10 µM | actives 0.56% (n = 65,000);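 active means activation above the screen-wide mean activation plus 3 SD, cut at about 19% in these data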;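 further: 0% = DMSO wells and 100% = 5-CT at EC100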
S1P3 agonist – agonists of human S1P3 receptor | Q99500 | S1P3 NFAT-BLA reporter cells, agonism, FRET ratio; relative to 1 µM S1P, basal subtracted | activation, % at 4.5 µM | actives 0.1% (n = 60,000) | AID 373;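 active means activation above the screen-wide mean plus 3 SD, cut at about 4.5% in these data, passing the limit was not always enough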
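Benchmarks: high control 1 µM S1P / System: stable CHO line with human S1P3, Gα16, NFAT-BLA reporter / Dosing: single compound concentration, 4.5 µM final / Timing: 4 h compound at 37 °C, 2 h substrate at RT / Measured by: FRET β-lactamase substrate fluorescence, excitation 405 nm, 460/535 nm emission ratio, background-subtracted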
S1P1 ag pot – agonists and agonism potentiators of human S1P1 receptor. actives 0.57% (n = 56,000). S1P1 CRE-bla cells, forskolin, beta-lactamase FRET, potentiator mode; S1P1 agonist co-added at EC20, 2 nM; 100% = saturating reference agonist, 0% = basal. P21453. activation, % at 9.5 µM. AID 449;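 active means activation above a cutoff set at the mean activation of all tested compounds plus 3 SD, cut at about 54% in these data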;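 further: forskolin at 4 µM as EC80 and the EC20 agonist is SEW2871; 100% = SEW2871 at its EC100 plus forskolin at EC80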
HTR1E agonist – 5-HT1E (human) receptor agonism | P28566 | CHO 5-HT1E Ga15 NFAT-bla reporter, FRET; 0% DMSO wells, 100% control agonist wells | activation, % at 6 µM | actives 0.69% (n = 65,000) | AID 574;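 active means activation above a set limit, the screen-wide mean activation plus 3 SD, cut at about 8.5% in these data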;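 further: 100% = positive control agonist at 1 µM giving full maximal response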
Numbers without * were called inactive; nt = not tested or not shown.

SMILES | 5HT1a antag | 5HT1E antag | HTR1A agonist | S1P3 agonist | S1P1 ag pot | HTR1E agonist
CC(C)c1nc(N2CCOCC2)c(C#N)c2c1CCC2 | nt | 10 | 0 | -2 | 8 | 0
CCCCOc1ccccc1C1C(C(=O)OC)=CN(CC)C=C1C(=O)OC | -10 | -7 | 40* | 2 | -64 | 7
O=C(NC1=NCCS1)c1cc(-c2ccccc2)nn1-c1ccccc1 | 2 | -22 | 0 | 11* | 52 | 1
Cn1c2c(c3ccccc31)CCSC2=O | -26 | 7 | -4 | 1 | -4 | 0
O=S(=O)(c1ccc(S(=O)(=O)N(Cc2ccc(F)cc2)C2CCCC2)cc1)N1CCCC1 | 29 | 31* | 1 | -1 | 16 | -1
Cc1ccc(Cl)cc1N1CCN(C(=O)CCS(=O)(=O)c2cccc3nonc23)CC1 | -5 | 5 | -2 | nt | nt | 0
COc1cccc(-c2nn(C)c3sc(C(=O)Nc4ccc5c(c4)OCCO5)cc23)c1 | -4 | -13 | -1 | 1 | 22 | 1
COc1cccc(OCC(O)CN2CCOCC2)c1 (centres undefined) | -12 | -12 | 0 | 0 | -23 | 1
c1ccc(Cn2nnc3c(N4CCN(Cc5ccc6c(c5)OCO6)CC4)ncnc32)cc1 | 5 | 5 | -1 | 0 | 20 | 0
O=C1CC(=O)CC(c2ccccc2Cl)C1 | 2 | 15 | -1 | 0 | -2 | 0
COc1cccc(OCC(O)CN2CCC(Cc3ccccc3)CC2)c1 (centres undefined) | 52* | -1 | 9 | -1 | 2 | 1
C=CCSc1nc(N)c(C#N)c(-c2ccccc2)c1C#N | 7 | 41* | -1 | -2 | -16 | -1
C/C(=C(\C#N)C(=O)NC1CCCCC1)N(C)C | 1 | 0 | -2 | -1 | -24 | 0
C=CS(=O)(=O)c1ccc(Oc2ccc(S(=O)(=O)C=C)cc2)cc1 | 106* | 103* | -4 | -1 | 124* | -1
CCn1c2ccccc2c2nnc(SCC(=O)NC(C(=O)OC)C(C)C)nc21 (centres undefined) | -11 | 7 | 1 | -1 | -52 | -1
CC(=O)C1=C(O)C(=O)N(CCN2CCOCC2)C1c1ccccc1 (centres undefined) | 12 | 16 | -2 | 0 | 4 | 9.3*
N#Cc1nc(COc2cccc(Cl)c2)oc1N1CCCC1 | 3 | 0 | 23* | 0 | 0 | 0
CCOC(=O)c1c(C)[nH]c(C(=O)COC(=O)CNC(=O)C2CCCCC2)c1C | 3 | 3 | -4 | 0 | -27 | 0
CC(=O)CC1(O)C(=O)N(CN2CCN(c3ccccc3)CC2)c2ccccc21 (centres undefined) | 12 | 19 | 0 | -1 | 14 | 15*
Nn1cc(-c2ccccc2)nc1SCC(=O)N1CCN(S(=O)(=O)c2ccc(Cl)cc2)CC1 | -4 | -8 | -3 | 2 | -21 | 1
Cc1nc2oc3c(NCc4ccccc4)ncnc3c2c2c1COC(C)(C)C2 | 3 | 6 | 4 | -1 | -16 | 1
O=C(CSc1nnc(COc2ccc3c(c2)CCCC3)o1)Nc1ccc(F)cc1 | 0 | 4 | -1 | -1 | -8 | 9.3*
O=C(Nc1cccc(C(F)(F)F)c1)N1CCC(c2nc(-c3ccc(F)cc3)no2)CC1 | 25 | 3 | -1 | -1 | 58* | 0
CCN1CCN(c2nc(-c3cccnc3)nc3ccccc23)CC1 | -3 | 7 | 4 | 0 | 0 | 13*
C=C(C)CSc1nnc(-c2ccccc2)n1N | 0 | -4 | 1 | -2 | nt | 42*
SMILES | 5HT1a antag | 5HT1E antag | HTR1A agonist | S1P3 agonist | S1P1 ag pot | HTR1E agonist
CC(C)c1cc(C(F)(F)F)n2nc(C(=O)Nc3ccc4c(c3)OCO4)cc2n1 | 13 | 24 | 1 | 0 | 102* | 0
CCOC(=O)C(O)(NC(=O)c1cccnc1)C(F)(F)F (centres undefined) | -2 | 0 | -2 | -1 | 8 | 10*
COC(=O)c1ccccc1NC(=O)N1CCN(C(=O)c2ccco2)CC1 | -3 | 6 | 2 | -1 | 17 | 0
Cc1cc(Oc2ccc(-c3ccccc3)cc2)n2ncnc2n1 | 46* | 34* | -3 | 0 | 6 | 0
CCNc1nc2c(c(=O)n(C)c(=O)n2C)n1Cc1ccc(Cl)cc1 | 6 | 14 | 14 | -2 | 61* | 1
COc1ccc(OCC(O)Cn2c(=N)n(Cc3ccccc3)c3ccccc32)cc1 (centres undefined) | 48* | 12 | -3 | -1 | 9 | -2
Cc1cc(Br)c(S(=O)(=O)n2nnc3ccccc32)cc1C | 0 | -2 | -3 | 1 | -21 | 0
Cn1c(C(=O)N2CCN(c3ccc(Cl)cc3)CC2)cc2c(=O)n(C)c3ccccc3c21 | -7 | -13 | 0 | -1 | -16 | 0
Cc1cc(C)nc(NC(=O)NS(=O)(=O)N2CCCCCC2)n1 | -3 | 20 | -2 | -1 | -2 | 0
CC(=O)Nc1nc2n(n1)C(c1ccc(F)cc1)C=C(c1ccccc1)N2 (centres undefined) | 20 | 25 | 0 | 0 | 30 | -1
CC(C(=O)NCC1CCCO1)n1cccc1C(=O)c1ccccc1 (centres undefined) | 7 | 9 | -2 | -1 | -2 | 1
O=C(c1ccccc1)c1cc2ccccc2o1 | -10 | -6 | -2 | -1 | -23 | 0
COc1ccc(C(=O)N2CCc3cc(OC)c(OC)cc3C2)cc1OC | 3 | 11 | -1 | 0 | -6 | 0
COc1cccc2sc(Nc3nnc(-c4ccccc4Cl)o3)nc12 | 64* | 25 | -4 | 0 | -185 | 2
C=CCOc1nc2c(c(=O)n(Cc3ccc(Cl)cc3)c(=O)n2C)n1C | nt | 1 | 1 | 0 | -6 | 0
CCCC1C(C#N)=C(N)Oc2n[nH]c(C(C)(C)C)c21 (centres undefined) | -3 | -3 | 1 | -1 | -8 | 1
Cc1cc(NC(=O)C2CC2)ncc1NC(=O)C12CC3CC(CC(C3)C1)C2 | 3 | 6 | -1 | nt | nt | 0
COc1cc(/C=C(/C#N)c2ccc(F)cc2)ccc1OCc1ccc(C(=O)O)o1 | -1 | -3 | 4 | -1 | -8 | 0
Cn1c(Cn2c(=O)sc3ccccc32)nnc1SCC(=O)NCc1ccc(F)cc1 | -11 | -24 | 40* | 0 | -6 | 0
C=CCc1ccccc1OCCCCN1CCCC1 | 20 | 7 | 2 | -2 | -4 | 10*
COc1ccc(-c2nn3c(-c4cccc(C)c4)nnc3s2)cc1OC | -19 | 18 | 3 | 0 | -68 | 2
O=C(NCC1CCCO1)c1ccc(S(=O)(=O)N2CCCCC2)cc1 (centres undefined) | -2 | -12 | -2 | -1 | -21 | -1
COc1cc(C(=O)N2CCN(c3cccc(C)c3C)CC2)cc(OC)c1OC | 21 | 50* | -2 | -2 | 2 | 0
